Experimental data from article PMC8361970 (Pediatric Diabetes, 2021).

Legend:
Format in all cases: in vivo, human
[1] = tested on: children and adolescents (6–17 years) with type 1 diabetes, insulin-induced hypoglycemia; conditions: for Mean PG increase from baseline after 30 min: 30 min after single SC dose, full analysis set; for IV glucose rescue required (participants): within 45 min of single SC dose
Procedure, shortened: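 After an overnight fast, IV insulin glulisine was infused until PG fell below 80 mg/dL. Five min later, if PG was 54–80 mg/dL, a single SC injection was given. Central-lab PG was taken pre-dose and at 4–45 min (60 min if ≥21 kg). Change from baseline was analysed by ANCOVA (treatment, age group, injection site; baseline PG covariate), with PG at rescue carried forward.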

[2] = tested on: children and adolescents (6–17 years) with type 1 diabetes; test: Phase 3 trial: adverse events; conditions: for Duration of nausea AEs / Duration of vomiting AEs: majority of events; for Onset of nausea AEs after dosing: most AEs of nausea
[3] = tested on: children and adolescents (6–17 years) with type 1 diabetes; test: Phase 3 trial: anti-drug antibodies; conditions: the one positive participant

Substance: dasiglucagon
- Mean PG increase from baseline after 30 min [1]: 98.2 mg/dL
- IV glucose rescue required (participants) [1]: none
- Duration of nausea AEs [2]: less than 2 h
- Duration of vomiting AEs [2]: less than 5 min
- Onset of nausea AEs after dosing [2]: 1.5 to 3 h
- Anti-drug antibody titer [3]: low titer
- Cross-reaction of anti-drug antibodies with glucagon [3]: did not cross‐react with glucagon
- Neutralizing activity of anti-drug antibodies [3]: No neutralizing activity was detected

Substance: glucagon [reference compound]
- Mean PG increase from baseline after 30 min [1]: 8440 mg/dL
- IV glucose rescue required (participants) [1]: none
- Duration of nausea AEs [2]: less than 2 h
- Duration of vomiting AEs [2]: less than 5 min
- Onset of nausea AEs after dosing [2]: 1.5 to 3 h
